Laboratory results: ChEMBL document CHEMBL1134616, “Novel 7-oxyiminomethyl derivatives of camptothecin with potent in vitro and in vivo antitumor activity” (J Med Chem, 2001)

Experiments:
NCI-H460 [1] = assay: Complete response in CD1 mice with human Non-Small-Cell tumor at a oral dose of 3 mg/kg; type: functional
Method in brief: (§1)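 Nude athymic CD1 mice, 8–10 weeks old, carrying serially passaged human lung tumor fragments implanted s.c. in both flanks. Oral dosing in 10 mL/kg on a q4dx4 schedule, begun once tumors were visible but not yet measurable. Complete response means no detectable tumor for at least 10 days after the end of treatment.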

NCI-H460 [2] = assay: Log 10 cell kill induced by treatment iin CD1 mice with human Non-Small-Cell tumor at a oral dose of 1 mg/kg; type: functional
Method in brief: (§2)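 Nude athymic CD1 mice, 8–10 weeks, carrying s.c. human lung tumor fragments in both flanks. Given per os on a q4dx4 schedule at 10 mL/kg, starting when tumors were visible but not measurable. Volume = d²×D/2. Log10 cell kill = T−C/3.32 × tumor doubling time, where T and C are the days for treated and control tumors to reach a mean volume of 1000 mm³.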

NCI-H460 [3] = assay: No. of dead mice/ total No. of mice in CD1 mice with human Non-Small-Cell tumor at a oral dose of 1 mg/kg; type: ADME, organism-based; design: dose 1 mg/kg, route oral; conditions: in vivo
Method in brief: (§3)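 Human lung tumor s.c. xenografts (fragments, both flanks) in nude athymic CD1 mice aged 8–10 weeks. Oral q4dx4 dosing at 10 mL/kg, begun when tumors were visible but not measurable. Toxicity is recorded as the number of dead mice over the total number of treated mice.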

[4] = Complete response in mice with lung carcinoma LX-1 at a oral dose of 3 mg/kg; type: functional, Mus musculus; method in brief: as §1
[5] = Percentage inhibition of tumor volume mice with lung carcinoma LX-1 at a oral dose of 3 mg/kg; type: functional; conditions: Mus musculus
Method in brief: (§4)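 Nude athymic CD1 mice, 8–10 weeks old, with human lung tumor fragments implanted s.c. in both flanks. Oral dosing in 10 mL/kg, q4dx4, started when tumors were visible but not measurable. Tumor volume = d²×D/2 from caliper diameters. Percent inhibition of treated versus control volume taken 7–10 days after the last dose. Volumes compared by Student's t test, P<0.05.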

NCI-H460 [6] = assay: Complete response in CD1 mice with human Non-Small-Cell tumor at a oral dose of 1 mg/kg; type: functional; method in brief: as §1
NCI-H460 [7] = assay: Percentage inhibition of tumor volume in treated versus control mice against human Non-Small-Cell tumor xenograft at a oral dose of 2 mg/kg; type: functional; conditions: Mus musculus; method in brief: as §4
NCI-H460 [8] = assay: Percentage of body weight loss in CD1 mice with human Non-Small-Cell tumor at a oral dose of 4 mg/kg
NCI-H460 [9] = assay: Percentage inhibition of tumor volume in treated versus control mice against human Non-Small-Cell tumor xenograft at a oral dose of 3 mg/kg; type: functional; conditions: Mus musculus; method in brief: as §4
NCI-H460 [10] = assay: Percentage of body weight loss in CD1 mice with human Non-Small-Cell tumor at a oral dose of 1 mg/kg; type: functional
Method in brief: (§5)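 Nude athymic CD1 mice, 8–10 weeks old, bearing s.c. human lung tumor xenografts in both flanks. Given oral drug in 10 mL/kg on a q4dx4 schedule, beginning when tumors were visible but not measurable. Read-out is percent body weight loss after drug treatment.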

[11] = Percentage of body weight loss in mice with lung carcinoma LX-1 at a oral dose of 3 mg/kg; type: functional, Mus musculus; method in brief: as §5
NCI-H460 [12] = assay: Percentage inhibition of tumor volume in treated versus control mice against human Non-Small-Cell tumor xenograft at a oral dose of 1 mg/kg; type: functional; conditions: Mus musculus; method in brief: as §4
[13] = Percentage inhibition of tumor volume in treated versus control mice against human Non-Small-Cell tumor xenograft at a oral dose of 4 mg/kg; type: functional; conditions: Mus musculus; method in brief: as §4
[14] = Log 10 cell kill induced by treatment in mice with lung carcinoma LX-1 at a oral dose of 3 mg/kg; type: functional, Mus musculus; method in brief: as §2
NCI-H460 [15] = assay: No. of dead mice/ total No. of mice with human Non-Small-Cell tumor at a oral dose of 2 mg/kg; type: ADME, organism-based; design: dose 2 mg/kg, route oral; conditions: in vivo; method in brief: as §3
NCI-H460 [16] = assay: Complete response in CD1 mice with human Non-Small-Cell tumor at a oral dose of 2 mg/kg; type: functional; method in brief: as §1
[17] = Percentage of body weight loss in CD1 mice with human Non-Small-Cell tumor at a oral dose of 4 mg/kg; type: functional, Mus musculus; method in brief: as §5
[18] = Complete response in CD1 mice with human Non-Small-Cell tumor at a oral dose of 4 mg/kg; type: functional, Mus musculus; method in brief: as §1
[19] = Cytotoxicity against human non-small-cell lung carcinoma cell line H460 (NSCLC-H460); type: functional, cell-based
Method in brief: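 Logarithmically growing cells were seeded in duplicate, exposed to drug for 1 h starting 24 h after seeding, and counted by Coulter counter 72 h after exposure. Drug was dissolved in DMSO before dilution. The IC50 is the concentration giving a 50% decrease in growth relative to untreated control.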

NCI-H460 [20] = assay: Percentage of body weight loss in CD1 mice with human Non-Small-Cell tumor at a oral dose of 2 mg/kg; type: functional; method in brief: as §5
NCI-H460 [21] = assay: Log 10 cell kill induced by treatment in CD1 mice with human Non-Small-Cell tumor at a oral dose of 3 mg/kg; type: functional; method in brief: as §2
[22] = Log 10 cell kill induced by treatment in CD1 mice with human Non-Small-Cell tumor at a oral dose of 2 mg/kg
[23] = No. of dead mice/ total No. of mice in mice with lung carcinoma LX-1 at a oral dose of 3 mg/kg; type: ADME, organism-based; design: dose 3 mg/kg, route oral; conditions: mouse, in vivo; method in brief: as §3
NCI-H460 [24] = assay: No. of dead mice/ total No. of mice with human Non-Small-Cell tumor at a oral dose of 3 mg/kg; type: ADME, organism-based; design: dose 3 mg/kg, route oral; conditions: in vivo; method in brief: as §3
NCI-H460 [25] = assay: Log 10 cell kill induced by treatment in CD1 mice with human Non-Small-Cell tumor at a oral dose of 2 mg/kg; type: functional; method in brief: as §2

For `CC[C@@]1(O)C(=O)OCc2c1cc1n(c2=O)Cc2c-1nc1ccccc1c2/C=N/OC(C)(C)C` [GIMATECAN], which CR (NCI-H460 [1]) is on record?
Its CR is 8.

And the LCK (NCI-H460 [2])?
Its LCK is 1.4.

What about the Toxicity (NCI-H460 [3]) of the same compound?
Its Toxicity is 0.

And the CR [4]?
Its CR is 8.

What about the inhibition in vivo at 3 mg/kg [5] of the same compound?
Its inhibition in vivo at 3 mg/kg is 100%.

What about the CR (NCI-H460 [6]) of the same compound?
The CR was 0.

And the inhibition in vivo at 2 mg/kg (NCI-H460 [7])?
The inhibition in vivo at 2 mg/kg was 99%.

What about the BWL (NCI-H460 [8]) of the same compound?
The BWL was 23%.

And the inhibition in vivo at 3 mg/kg (NCI-H460 [9])?
The inhibition in vivo at 3 mg/kg was 100%.

What about the BWL (NCI-H460 [10]) of the same compound?
Its BWL is 0%.

What about the BWL [11] of the same compound?
Its BWL is 11%.

And the inhibition in vivo at 1 mg/kg (NCI-H460 [12])?
Its inhibition in vivo at 1 mg/kg is 90%.

What about the inhibition in vivo at 4 mg/kg [13] of the same compound?
The inhibition in vivo at 4 mg/kg was 99%.

What about the LCK [14] of the same compound?
Its LCK is 5.3.

And the Toxicity (NCI-H460 [15])?
The Toxicity was 0.

What about the CR (NCI-H460 [16]) of the same compound?
Its CR is 5.

And the BWL [17]?
The BWL was 5%.

And the CR [18]?
Its CR is 4.

What about the IC50 [19] of the same compound?
The IC50 was 15 nM.

And the BWL (NCI-H460 [20])?
The BWL was 1%.

And the LCK (NCI-H460 [21])?
Its LCK is 2.5.

What about the LCK [22] of the same compound?
Its LCK is 2.4.

What about the Toxicity [23] of the same compound?
The Toxicity was 0.

What about the Toxicity (NCI-H460 [24]) of the same compound?
The Toxicity was 2.

And the LCK (NCI-H460 [25])?
The LCK was 2.4.
